Values after ≈ are worked out from the molar mass of the structure shown. Active and inactive are the calls of the source. No cut-off for these calls is given here.
Tests used:
[1] = Drug level in mouse blood at 50 mg/kg, po after 1 hr by microbiological assay; assay type: ADME, organism-based; parameters: dose 50 mg/kg, route oral; conditions: read-out: Drug uptake
Summary of the method: (§1)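 Mice given a single 50 mg/kg dose by the route in the line. Groups of five killed at each time point and blood taken from the cut axilla, heparinized and stored at 4 °C. Blood assayed the same day by large-plate microbiological assay with Sarcina lutea NCTC 8340, overnight at 30 °C. Standards made in mouse blood, with pH 7.2 phosphate-buffered saline as diluent.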

Enterobacter cloacae = experiment: Antibacterial activity against cephalosporin-resistant Enterobacter cloacae after 18 hrs by serial dilution method; assay type: functional, organism-based
Summary of the method: (§2)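 MICs by serial dilution on nutrient agar. Inoculum 0.001 mL of undiluted overnight broth culture. Plates incubated 18 h at 37 °C before reading. The S. aureus Russell strain produces β-lactamase and resists benzylpenicillin.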

[2] = Drug level in mouse blood at 50 mg/kg, sc after 30 mins by microbiological assay; assay type: ADME, organism-based; parameters: dose 50 mg/kg, route subcutaneous; conditions: read-out: Drug uptake; summary of the method: as §1
[3] = Drug level in mouse blood at 50 mg/kg, po after 2 hrs by microbiological assay; assay type: ADME, organism-based; parameters: dose 50 mg/kg, route oral; conditions: read-out: Drug uptake; summary of the method: as §1
[4] = Drug level in mouse blood at 50 mg/kg, po after 4 hrs by microbiological assay; assay type: ADME, organism-based; parameters: dose 50 mg/kg, route oral; conditions: read-out: Drug uptake; summary of the method: as §1
[5] = Drug level in mouse blood at 50 mg/kg, sc after 10 mins by microbiological assay; assay type: ADME, organism-based; parameters: dose 50 mg/kg, route subcutaneous; conditions: read-out: Drug uptake; summary of the method: as §1
[6] = Drug metabolism in mouse assessed as metabolite level in urine by Sarcina lutea antibacterial assay; assay type: ADME
Summary of the method: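 Urine from dosed mice run on paper strip chromatography in butanol-ethanol-water (4:1:5). Active zones located on agar plates seeded with Sarcina lutea.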

Morganella morganii = experiment: Antibacterial activity against cephalosporin-resistant Proteus morganii after 18 hrs by serial dilution method; assay type: functional, organism-based; summary of the method: as §2
[7] = Drug level in mouse blood at 50 mg/kg, sc after 4 hrs by microbiological assay; assay type: ADME, organism-based; parameters: dose 50 mg/kg, route subcutaneous; conditions: read-out: Drug uptake; summary of the method: as §1
[8] = Drug level in mouse blood at 50 mg/kg, po after 10 mins by microbiological assay; assay type: ADME, organism-based; parameters: dose 50 mg/kg, route oral; conditions: read-out: Drug uptake; summary of the method: as §1
[9] = Drug level in mouse blood at 50 mg/kg, sc after 1 hr by microbiological assay; assay type: ADME, organism-based; parameters: dose 50 mg/kg, route subcutaneous; conditions: read-out: Drug uptake; summary of the method: as §1
[10] = Drug level in mouse blood at 50 mg/kg, sc after 2 hrs by microbiological assay; assay type: ADME, organism-based; parameters: dose 50 mg/kg, route subcutaneous; conditions: read-out: Drug uptake; summary of the method: as §1
Shigella sonnei = experiment: Antibacterial activity against Shigella sonnei after 18 hrs by serial dilution method; assay type: functional
Summary of the method: (§3)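 MICs by serial dilution on nutrient agar. Inoculum 0.001 mL of undiluted overnight broth culture. Plates incubated at 37 °C for 18 h before reading.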

Pseudomonas aeruginosa = experiment: Antibacterial activity against cephalosporin-resistant Pseudomonas aeruginosa after 18 hrs by serial dilution method; assay type: functional, organism-based; summary of the method: as §2
[11] = Drug level in mouse blood at 50 mg/kg, sc after 20 mins by microbiological assay; assay type: ADME, organism-based; parameters: dose 50 mg/kg, route subcutaneous; conditions: read-out: Drug uptake; summary of the method: as §1
[12] = Drug level in mouse blood at 50 mg/kg, po after 30 mins by microbiological assay; assay type: ADME, organism-based; parameters: dose 50 mg/kg, route oral; conditions: read-out: Drug uptake; summary of the method: as §1
[13] = Drug level in mouse blood at 50 mg/kg, po after 20 mins by microbiological assay; assay type: ADME, organism-based; parameters: dose 50 mg/kg, route oral; conditions: read-out: Drug uptake; summary of the method: as §1
Escherichia coli = experiment: Antibacterial activity against Escherichia coli after 18 hrs by serial dilution method; assay type: functional; summary of the method: as §3
[14] = Drug level in mouse blood at 50 mg/kg, iv after 20 mins by microbiological assay; assay type: ADME, organism-based; parameters: dose 50 mg/kg, route intravenous; conditions: read-out: Drug uptake; summary of the method: as §1
[15] = Drug level in mouse blood at 50 mg/kg, iv after 30 mins by microbiological assay; assay type: ADME, organism-based; parameters: dose 50 mg/kg, route intravenous; conditions: read-out: Drug uptake; summary of the method: as §1
Proteus mirabilis = experiment: Antibacterial activity against Proteus mirabilis after 18 hrs by serial dilution method; assay type: functional; summary of the method: as §3
[16] = Drug level in mouse blood at 50 mg/kg, iv after 10 mins by microbiological assay; assay type: ADME, organism-based; parameters: dose 50 mg/kg, route intravenous; conditions: read-out: Drug uptake; summary of the method: as §1
[17] = Drug level in mouse blood at 50 mg/kg, iv after 1 hr by microbiological assay; assay type: ADME, organism-based; parameters: dose 50 mg/kg, route intravenous; conditions: read-out: Drug uptake; summary of the method: as §1
Salmonella typhi = experiment: Antibacterial activity against Salmonella typhi after 18 hrs by serial dilution method; assay type: functional, Salmonella enterica subsp. enterica serovar Typhi; conditions: Salmonella enterica; summary of the method: as §2
Staphylococcus aureus [18] = experiment: Antibacterial activity against Staphylococcus aureus Oxford after 18 hrs by serial dilution method; assay type: functional; summary of the method: as §3
Staphylococcus aureus [19] = experiment: Antibacterial activity against beta-lactamase producing benzylpenicillin-resistant Staphylococcus aureus Russell after 18 hrs by serial dilution method; assay type: functional; summary of the method: as §2
Klebsiella aerogenes = experiment: Antibacterial activity against Klebsiella aerogenes after 18 hrs by serial dilution method; assay type: functional; summary of the method: as §3
[20] = Drug level in mouse blood at 50 mg/kg, iv after 2 hrs by microbiological assay; assay type: ADME, organism-based; parameters: dose 50 mg/kg, route intravenous; conditions: read-out: Drug uptake; summary of the method: as §1
[21] = Drug level in mouse blood at 50 mg/kg, iv after 4 hrs by microbiological assay; assay type: ADME, organism-based; parameters: dose 50 mg/kg, route intravenous; conditions: read-out: Drug uptake; summary of the method: as §1

Compound | concentration at 1 h [1] [ng/mL] | concentration at 0.5 h [2] [ng/mL] | concentration at 2 h [3] [ng/mL] | concentration at 4 h [4] [ng/mL] | concentration at 10 min [5] [ng/mL] | concentration at 4 h [7] [ng/mL] | concentration at 10 min [8] [ng/mL] | concentration at 1 h [9] [ng/mL] | concentration at 2 h [10] [ng/mL] | MIC (Shigella sonnei) [µg/mL] | concentration at 20 min [11] [ng/mL] | concentration at 0.5 h [12] [ng/mL] | concentration at 20 min [13] [ng/mL] | MIC (Escherichia coli) [µg/mL] | MIC (Proteus mirabilis) [µg/mL] | MIC (Salmonella typhi) [µg/mL] | MIC (Staphylococcus aureus [18]) [µg/mL] | MIC (Staphylococcus aureus [19]) [µg/mL] | MIC (Klebsiella aerogenes) [µg/mL] | also measured
N[C@@H](C(=O)N[C@@H]1C(=O)N2C(C(=O)O)=C(Cc3cccc(C(=O)O)c3)CS[C@H]12)c1ccccc1 | 1700 | 49600 | 1600 | 550 | 84200 | 1600 | 870 | 26200 | 13700 | 25 (≈ 53.5 µM) | 64200 | 1800 | 1050 |  |  |  |  |  |  | Activity (Enterobacter cloacae): inactive; Drug metabolism [6]: metabolite_notdetected; Activity (Morganella morganii): inactive; Activity (Pseudomonas aeruginosa): inactive
CC(=O)OCC1=C(C(=O)O)N2C(=O)[C@@H](NC(=O)[C@H](N)c3ccccc3)[C@H]2SC1 [CEPHALOGLYCIN] | 600 | 21700 | 700 | 70 | 37100 | < 100 | 1700 | 3100 | 200 | 2.5 (≈ 6.17 µM) | 30200 | 2000 | 2600 | 5 (≈ 12.3 µM) | 5 (≈ 12.3 µM) | 1.25 (≈ 3.08 µM) | 1.25 (≈ 3.08 µM) | 2.5 (≈ 6.17 µM) | 5 (≈ 12.3 µM) | concentration at 20 min [14]: 40200 ng/mL; concentration at 0.5 h [15]: 11000 ng/mL; concentration at 10 min [16]: 62400 ng/mL; concentration at 1 h [17]: 1500 ng/mL; concentration at 2 h [20]: < 100 ng/mL; concentration at 4 h [21]: < 100 ng/mL
N[C@@H](C(=O)N[C@@H]1C(=O)N2C(C(=O)O)=C(Cc3ccccn3)CS[C@H]12)c1ccccc1 |  |  |  |  |  |  |  |  |  | 25 (≈ 58.9 µM) |  |  |  | 50 (≈ 118 µM) | 50 (≈ 118 µM) | 12.5 (≈ 29.4 µM) | 1.25 (≈ 2.94 µM) | 12.5 (≈ 29.4 µM) | > 500 | 
N[C@@H](C(=O)N[C@@H]1C(=O)N2C(C(=O)O)=C(Cc3cccnc3)CS[C@H]12)c1ccccc1 | 620 |  | 650 | 100 |  |  | 2850 |  |  | 2.5 (≈ 5.89 µM) |  | 1250 | 1440 | 2.5 (≈ 5.89 µM) | 5 (≈ 11.8 µM) | 1.25 (≈ 2.94 µM) | 0.25 (≈ 0.589 µM) | 2.5 (≈ 5.89 µM) | 2.5 (≈ 5.89 µM) | Activity (Enterobacter cloacae): inactive; Activity (Morganella morganii): inactive; Activity (Pseudomonas aeruginosa): inactive
N[C@@H](C(=O)N[C@@H]1C(=O)N2C(C(=O)O)=C(Cc3cncc(C(=O)O)c3)CS[C@H]12)c1ccccc1 | 1500 | 35800 | 600 | < 400 | 70400 | < 400 | 550 | 12200 | 2000 | 12.5 (≈ 26.7 µM) | 54000 | 1700 | 850 | 12.5 (≈ 26.7 µM) | 1.25 (≈ 2.67 µM) | 2.5 (≈ 5.34 µM) | 1.25 (≈ 2.67 µM) | 12.5 (≈ 26.7 µM) | 1.25 (≈ 2.67 µM) | 
O=C(Cc1cccs1)N[C@@H]1C(=O)N2C(C(=O)[O-])=C(C[n+]3ccccc3)CS[C@H]12 [CEPHALORIDINE] |  | 18500 |  |  | 32800 | < 200 |  | 5600 | 710 |  | 24400 |  |  |  |  |  |  |  |  | concentration at 20 min [14]: 23200 ng/mL; concentration at 0.5 h [15]: 14300 ng/mL; concentration at 10 min [16]: 48800 ng/mL; concentration at 1 h [17]: 2900 ng/mL; concentration at 2 h [20]: 320 ng/mL; concentration at 4 h [21]: < 50 ng/mL
N[C@@H](C(=O)N[C@@H]1C(=O)N2C(C(=O)O)=C(CC3CCCCO3)CS[C@H]12)c1ccccc1 (stereo partly drawn) |  |  |  |  |  |  |  |  |  | 25 (≈ 57.9 µM) |  |  |  | > 50 | > 50 | 25 (≈ 57.9 µM) | 5 (≈ 11.6 µM) | 5 (≈ 11.6 µM) | 10 (≈ 23.2 µM) | 
